This is an account of results in ChEMBL document CHEMBL1136866, “Synthesis, antiplatelet and in silico evaluations of novel N-substituted-phenylamino-5-methyl-1H-1,2,3-triazole-4-carbohydrazides” (Bioorg Med Chem, 2009).

Common to all, as to assay type: functional
Assay [1] is described as follows: Antiplatelet activity in human citreated platelet rich plasma assessed as inhibition of arachidonic acid-induced platelet aggregation at 100 ug/ml preincubated before arachidonic acid challenge. An outline of the steps: (§1)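 Human PRP from whole blood spun 120g, 5 min, room temperature; platelet count set to 3.0 × 10^5/μL with homologous platelet-poor plasma (1500g, 5 min). PRP preincubated 2 min at 37 °C with compound at 100 μg ml−1 or DMSO solvent (final 1%), then agonist added (ADP, adrenaline or arachidonic acid). Read-out: % inhibition of aggregation, measured within 3 h of blood sampling.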

The nature of assay [2]: Antiplatelet activity in human citreated platelet rich plasma assessed as inhibition of arachidonic acid-induced platelet aggregation preincubated before arachidonic acid challenge. An outline of the steps: (§2)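 Human PRP prepared by whole-blood centrifugation (120g, 5 min, room temperature) and adjusted to 3.0 × 10^5 platelets/μL using homologous platelet-poor plasma (1500g, 5 min). Compound at 1–500 μg ml−1, or DMSO (final 1%), preincubated with PRP 2 min at 37 °C before agonist (ADP, adrenaline or arachidonic acid). IC50 in μg ml−1 from aggregation inhibition, assayed within 3 h of sampling.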

A short description of assay [3]: Antiplatelet activity in human citreated platelet rich plasma assessed as inhibition of adenosine diphosphate-induced platelet aggregation preincubated before adenosine diphosphate challenge. An outline of the steps:
as §2

A short description of assay [4]: Antiplatelet activity in human citreated platelet rich plasma assessed as inhibition of adrenaline-induced platelet aggregation preincubated before adrenaline challenge. An outline of the steps: as §2
Assay [5] can be described thus: Antiplatelet activity in human citreated platelet rich plasma assessed as inhibition of adenosine diphosphate-induced platelet aggregation at 100 ug/ml preincubated before adenosine diphosphate challenge. A digest of the protocol: as §1
Assay [6] relates to Platelet. Kind of assay: Antiplatelet activity in human citreated platelet rich plasma assessed as inhibition of adrenaline-induced platelet aggregation at 100 ug/ml preincubated before adrenaline challenge. A digest of the protocol: as §1

Converted amounts (≈) assume the structure as drawn. The source made the active and inactive calls. The calls are words filed in the database; no cut-off is given here.

As a reminder, the inhibition is the share of the control response that was lost under treatment. In general, IC50 refers to the concentration that inhibits the measured activity by half. Take `Cc1c(C(=O)N/N=C/c2ccc(Br)s2)nnn1Nc1ccc(Cl)cc1`: the inhibition at 100 µg/mL in assay [1] was ≥ 50%. Moreover, the results for the concentration for half-maximal inhibition (IC50) in assay [2], in assay [3] and in assay [4] were 9.1 µg/mL (≈ 20.7 µM), 332 µg/mL (≈ 756 µM) and 144 µg/mL (≈ 328 µM), respectively.
For `Cc1c(C(=O)N/N=C/c2ccccc2)nnn1Nc1ccccc1`, the concentration for half-maximal inhibition (IC50) was 230 µg/mL (≈ 718 µM) in assay [2], 19 µg/mL (≈ 59.4 µM) in assay [3] and 9.6 µg/mL (≈ 30 µM) in assay [4]. Also, the inhibition at 100 µg/mL in assay [5] was > 50%. Moreover, the inhibition entry in assay [6] is “Active”.
With `Cc1c(C(=O)N/N=C/c2ccccc2)nnn1Nc1ccc(Cl)cc1`, in assay [1], the inhibition at 100 µg/mL was ≥ 50%. Besides, the IC50 in assay [2] amounted to 32.2 µg/mL (≈ 90.8 µM); in assay [3], 180 µg/mL (≈ 508 µM); in assay [4] it was 28.9 µg/mL (≈ 81.5 µM). The inhibition result in assay [6] is “Active”.
On to `Cc1c(C(=O)N/N=C/c2ccc(Br)s2)nnn1Nc1ccccc1`, for which the inhibition at 100 µg/mL in assay [1] is ≥ 50%. The IC50 in assay [2] came out at 9.1 µg/mL (≈ 22.5 µM); in assay [3] it was 317 µg/mL (≈ 782 µM); in assay [4], 13.4 µg/mL (≈ 33.1 µM). Moreover, the inhibition result in assay [6] is “Active”.
Consider `Cc1c(C(=O)N/N=C/c2ccncc2)nnn1Nc1ccc(Cl)cc1`, for which, in assay [1], the inhibition at 100 µg/mL is ≥ 50%. In addition, the IC50 was 33.1 µg/mL (≈ 93 µM) in assay [2], 169 µg/mL (≈ 474 µM) in assay [3] and 145 µg/mL (≈ 406 µM) in assay [4].
Turning to `Cc1c(C(=O)N/N=C/c2ccncc2)nnn1Nc1ccccc1`, in assay [1], the inhibition at 100 µg/mL is ≥ 50%. The IC50 worked out at 8.8 µg/mL (≈ 27.4 µM) in assay [2], 278 µg/mL (≈ 864 µM) in assay [3] and 161 µg/mL (≈ 501 µM) in assay [4].
`Cc1c(C(=O)N/N=C/c2ccco2)nnn1Nc1ccc(Cl)cc1`: the inhibition at 100 µg/mL in assay [1] was ≥ 50%. The values for the IC50 in assay [2], in assay [3] and in assay [4] were 8.9 µg/mL (≈ 25.8 µM), 261 µg/mL (≈ 757 µM) and 7.8 µg/mL (≈ 22.6 µM), respectively. Further, in assay [6], the inhibition result is “Active”.
In the case of `Cc1c(C(=O)N/N=C/c2ccc([N+](=O)[O-])o2)nnn1Nc1ccc(Cl)cc1`, in assay [1], the inhibition at 100 µg/mL is ≥ 50%. Further, the IC50 is 35.5 µg/mL (≈ 91.1 µM) in assay [2], 136 µg/mL (≈ 350 µM) in assay [3] and 147 µg/mL (≈ 377 µM) in assay [4].
In the case of `Cc1c(C(=O)N/N=C/c2ccco2)nnn1Nc1ccccc1`, the 50% inhibitory concentration (IC50) worked out at 112 µg/mL (≈ 359 µM) in assay [2], 338 µg/mL (≈ 1090 µM) in assay [3] and 20.1 µg/mL (≈ 64.8 µM) in assay [4]. The inhibition result in assay [6] is “Active”.
Regarding `Cc1c(C(=O)N/N=C/c2ccc([N+](=O)[O-])o2)nnn1Nc1ccccc1`, the 50% inhibitory concentration (IC50) is 169 µg/mL (≈ 476 µM) in assay [2], 11.6 µg/mL (≈ 32.6 µM) in assay [3] and 8.9 µg/mL (≈ 25 µM) in assay [4]. The inhibition at 100 µg/mL in assay [5] was > 50%. The inhibition result in assay [6] was “Active”.
As for `CC(=O)Oc1ccccc1C(=O)O` [ASPIRIN], the concentration for half-maximal inhibition (IC50) turned out to be 32.5 µg/mL (≈ 180 µM) in assay [2], 21.5 µg/mL (≈ 119 µM) in assay [3] and 11.7 µg/mL (≈ 64.9 µM) in assay [4].
